Experimental data as given in paper PMC8811920 (ACS Omega, 2022).

Tests used:
M. luteus = assay: Antibacterial assay of isolated compounds, M. luteus; assay type: cell-based; conditions: cefixime positive control
S. setubal = assay: Antibacterial assay of isolated compounds, S. setubal; assay type: cell-based; conditions: cefixime positive control
E. aerogenes = assay: Antibacterial assay of isolated compounds, E. aerogenes; assay type: cell-based, Escherichia aerogenes; conditions: cefixime positive control
Salmonella typhi = assay: Antibacterial assay of isolated compounds, S. typhi; assay type: cell-based; conditions: cefixime positive control
urease = assay: Urease inhibition assay; assay type: biochemical; conditions: 10 μL sample, 4 mg/mL in DMSO
Summary of the method: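 Mix: 25 μL urease, 50 μL phosphate buffer (3 mM, pH 4.5, containing 100 mM urea) and 10 μL sample (4 mg/mL in DMSO); 15 min at 30 °C. Ammonia detected by phenol–nitroprusside reagent plus alkaline hypochlorite, then 50 min at 30 °C. Read at 630 nm. Thiourea as control. % inhibition = (OD blank − OD sample)/OD blank × 100.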

[1] = DPPH radical scavenging assay; conditions: 10 μL sample + 190 μL DPPH, 30 min, 37 °C
Summary of the method: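 10 μL sample mixed with 190 μL DPPH solution in microplate and held 30 min at 37 °C. Absorbance read spectrophotometrically. % scavenging = (1 − Abs/Abc) × 100, where Abc is the reagent-only negative control; SC50 also described. Ascorbic acid as standard. Triplicate.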

Total reducing power = conditions: sample 4 mg/mL in DMSO, ascorbic acid equivalents
Summary of the method: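 200 μL sample (4 mg/mL in DMSO) mixed with 400 μL phosphate buffer (0.2 mol/L, pH 6.6) and 1% potassium ferricyanide; 20 min at 50 °C. Added 10% trichloroacetic acid and centrifuged 10 min at 3000 rpm. 200 μL of upper layer mixed with 0.1% FeCl3 and read at 630 nm. Expressed as μg ascorbic acid equivalent/mg extract from a calibration curve. Triplicate.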

[2] = Total antioxidant capacity; conditions: sample 4 mg/mL in DMSO, ascorbic acid equivalents
Summary of the method: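 100 μL sample (4 mg/mL in DMSO) mixed with 900 μL phosphomolybdenum reagent (0.6 M H2SO4, 28 mM sodium phosphate, 4 mM ammonium molybdate). Heated 90 min at 95 °C, cooled to room temperature, and 200 μL read at 630 nm. Quantified against an ascorbic acid calibration curve as μg AAE/mg extract. Triplicate.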

lipase = assay: Lipase inhibition assay; assay type: biochemical; conditions: 50 μL sample, 4 mg/mL in DMSO
Summary of the method: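 Lipase dissolved at 10 mg/mL in ultrapure water, spun 5 min at 16,000 rpm; supernatant used. Assay buffer 100 mM Tris, pH 8.2. Mix: 350 μL buffer, 150 μL lipase, 50 μL sample (4 mg/mL in DMSO). Started with 450 μL substrate: 0.08% v/v olive oil in 5 mM sodium acetate pH 5.0 with 1% Triton X-100. Incubated 2 h at 37 °C, spun, read at 400 nm. Orlistat standard. % inhibition = (OD blank − OD sample)/OD blank × 100.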

α-amylase = assay: α-Amylase inhibition assay; assay type: biochemical; conditions: 10 μL sample, 4 mg/mL in DMSO
Summary of the method: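 Mix in pH 6.8 phosphate buffer: α-amylase (0.14 U/mL), 10 μL sample (4 mg/mL in DMSO) and starch (2 mg/mL); 30 min at 50 °C. Stopped with 1 M HCl, then iodine/KI reagent (5 mM each) added. Read at 540 nm. Acarbose positive control at 5−200 μg/mL. Sample-free well taken as 100% activity; blank lacked sample and enzyme.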

S. aureus (ATCC # 6538) = assay: Antibacterial disc diffusion, S. aureus; assay type: cell-based, Staphylococcus aureus; conditions: isolated compounds; cefixime positive control

SMILES	antibacterial ZOI, M. luteus (M. luteus)	antibacterial ZOI, S. setubal (S. setubal)	antibacterial ZOI, E. aerogenes (E. aerogenes)	antibacterial ZOI, S. typhi (Salmonella typhi)	urease inhibition (%) (urease)	DPPH % (free-radical scavenging) [1]	TRP (Total reducing power)	TAC [2]	lipase inhibition (%) (lipase)	amylase inhibition (%) (α-amylase)	antibacterial ZOI, S. aureus (S. aureus (ATCC # 6538))	also measured
COC(=O)c1ccccc1 [compound 3, methyl benzoate]	14 ± 1.1 mm	13 ± 1.1 mm	15 ± 1.1 mm	10 ± 1.1 mm	55.1 ± 1.2%	49.4 ± 1.9%	45.2 ± 1.6 μgAAE/mg extract	82.5 ± 1.3 μgAAE/mg extract	50.3 ± 0.5%	26.2 ± 0.5%	7 ± 0.8 mm	TAC ([2]; listed as methyl benzoate): 82.5 μgAAE/mg extract
C=C(C)[C@@H]1CC[C@]2(C)CC[C@]3(C)[C@H](CC[C@@H]4[C@@]5(C)CC[C@H](O)C(C)(C)[C@@H]5CC[C@]43C)[C@@H]12 [compound 1, lup-20(29)-en-3β-ol]	15 ± 1.1 mm	12 ± 1.3 mm	14 ± 1.1 mm	18 ± 1.3 mm	85.8 ± 0.9%	68.8 ± 1.1%	96.9 ± 1.6 μgAAE/mg extract	55.5 ± 1.3 μgAAE/mg extract	84.0 ± 0.8%	16.0 ± 0.4%	14 ± 1.2 mm	antibacterial ZOI, S. typhi (Salmonella typhi; listed as lupeol): 18 mm; DPPH % (free-radical scavenging) ([1]; listed as lupeol): 68.8%; TRP (Total reducing power; listed as lupeol): 96.9 μgAAE/mg extract
C[C@H]1[C@H](C)CC[C@]2(C(=O)O)CC[C@]3(C)C(=CC[C@@H]4[C@@]5(C)CC[C@H](O)C(C)(C)[C@@H]5CC[C@]43C)[C@H]12 [compound 5, 3β-hydroxy-urs-12-en-28-oic acid]	14 ± 1.4 mm	13 ± 1.2 mm	12 ± 1.3 mm	16 ± 1.8 mm	78.8 ± 0.5%	58.6 ± 1.7%	76.2 ± 1.5 μgAAE/mg extract	70.4 ± 1.8 μgAAE/mg extract	76.6 ± 0.8%	48.9 ± 0.6%	13 ± 1.3 mm	antibacterial ZOI, S. typhi (Salmonella typhi; listed as ursolic acid): 16 mm
O=C(O)c1ccccc1 [compound 4, benzoic acid]	13 ± 1.2 mm	15 ± 1.7 mm	12 ± 1.4 mm	15 ± 1.5 mm	65.8 ± 0.6%	50.8 ± 1.6%	59.5 ± 1.5 μgAAE/mg extract	60.6 ± 1.8 μgAAE/mg extract	58.9 ± 0.7%	36.5 ± 0.9%	12 ± 1.6 mm	antibacterial ZOI, S. typhi (Salmonella typhi; listed as benzoic acid): 15 mm
CCCCCCCCCCCCCCCCCCCCCCCCCCCCCCO [compound 2, 1-triacontanol]	10 ± 0.9 mm	15 ± 1.2 mm	15 ± 1.4 mm	10 ± 1.3 mm	82.5 ± 0.8%	59.4 ± 2.1%	55.2 ± 1.8 μgAAE/mg extract	89.5 ± 1.6 μgAAE/mg extract	50.8 ± 0.9%	29.9 ± 1.4%	9 ± 1.3 mm	antibacterial ZOI, S. setubal (S. setubal; listed as 1-triacontanol): 15 mm; antibacterial ZOI, E. aerogenes (E. aerogenes; listed as 1-triacontanol): 15 mm; TAC ([2]; listed as 1-triacontanol): 89.5 μgAAE/mg extract
O=C(O)c1cccc(O)c1 [compound 6, 3-hydroxybenzoic acid]	15 ± 1.2 mm	14 ± 1.7 mm	15 ± 1.4 mm	16 ± 1.5 mm	59.8 ± 0.6%	65.8 ± 1.6%	62.5 ± 1.3 μgAAE/mg extract	66.6 ± 1.5 μgAAE/mg extract	51.9 ± 0.7%	31.5 ± 0.8%	15 ± 1.6 mm	DPPH % (free-radical scavenging) ([1]; listed as 3-Hydroxybenzoic acid): 65.8%
